From the RNAGym collection of RNA variant scans (doi:10.1126/science.aae0568)
This sample holds only a part of the variants without activity.

B1: tRNA (parent)
chain: GUUCCGUUGGCGUAAUGGUAACGCGUCUCCCUCCUAAGGAGAAGACUGCGGGUUCGAGUCCCGUACGGAACG

Variants of: B1
Assay: yeast fitness relative to wild type (ratio to wild type); higher = fitter; tRNA-Arg(CCU), competitive growth, 37 C, YPD
Method in brief: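 A pool of Saccharomyces cerevisiae strains, each with a tRNA-Arg(CCU) gene variant at the native genomic locus, was competed in YPD at 37°C for 24 hours across six parallel replicates. The variants had been chemically synthesised at a 3% per-site mutation rate over 69 sites, and gene amplicons before and after competition were read by 100-nucleotide paired-end sequencing. Darwinian fitness relative to wild type rested on changes in genotype frequencies. Genotypes required ≥ 100 starting reads, and estimates < 0.5 were set to 0.5.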
With C34G G44C C66A the yeast fitness was 0.595.
In the case of U19A G25C A43U, the yeast fitness is reported as 0.657.
With A20C C61G the yeast fitness was 0.747.
Work on U8C A70U yielded a yeast fitness of 0.994.
For C31A A45C C62U G63A U64A, the yeast fitness was 0.521.
With U8A U35A A36G A57C the yeast fitness was ≤ 0.5.
Variant C27U C30A has a yeast fitness of 0.773.
G17A U47C gave a yeast fitness of 0.774.
C22G C66U A69U gave a yeast fitness of 0.685.
Variant U13G C29U has a yeast fitness of 0.769.
For U13A A21C C24A G25C C49U, the yeast fitness was ≤ 0.5.
In the case of G6A A45C C46G, the yeast fitness is reported as 0.617.
For G9A G51A A57G, the yeast fitness was ≤ 0.5.
In the case of U3C U13C U28G U54A C62A, the yeast fitness is reported as ≤ 0.5.
In the case of U16C G68C A69U, the yeast fitness is reported as ≤ 0.5.
With G12A A14U U54A A57U the yeast fitness was ≤ 0.5.
For G10A C30A A42G A43U, the yeast fitness was ≤ 0.5.
G50C U59C showed a yeast fitness of 0.721.
With A20G G41A C61U the yeast fitness was 0.644.
For C29U A37C C49U C55G G68C, the yeast fitness was ≤ 0.5.
In the case of C5A U8A U16G A20U A36G A57G G68A, the yeast fitness is reported as ≤ 0.5.
With A21C C27U G48C the yeast fitness was 0.547.
With C5G A43G G56A C61G C62A the yeast fitness was ≤ 0.5.
Variant A20G G41A C60G A65G has a yeast fitness of 0.585.
Work on A20U U35C A57G yielded a yeast fitness of 0.546.
Variant U26G C61U has a yeast fitness of 0.864.
For C11G A21C A36U, the yeast fitness was 0.511.
For C24U U32A C33G C60U A69G, the yeast fitness was ≤ 0.5.
In the case of C5U A20C G68C, the yeast fitness is reported as 0.542.
In the case of C5G C24G C30G C31U U35A A36U G44A C61U, the yeast fitness is reported as 0.67.
C4A G25C C61G showed a yeast fitness of 0.711.
For C27U A36C G39C G48C G63U A70U, the yeast fitness was 0.636.
In the case of C22U C30U C55G, the yeast fitness is reported as ≤ 0.5.
With A14U A40G C62G the yeast fitness was ≤ 0.5.
For G9A C11G U13C C27A C29U C62A, the yeast fitness was ≤ 0.5.
With A20U C22U C34A U64C the yeast fitness was ≤ 0.5.
For C4A A15U G18C G56C G67A, the yeast fitness was ≤ 0.5.
Variant U16A U64C C66U has a yeast fitness of 0.68.
Work on C29G C33G A42C yielded a yeast fitness of 0.54.
Variant C4G C11A C46G has a yeast fitness of 0.693.
In the case of U7G C22A U53C, the yeast fitness is reported as ≤ 0.5.
With A20U C34G A42G A43U A65G the yeast fitness was 0.573.
For U2G A21G A69C, the yeast fitness was 0.501.
Variant G9A G12C A14C G50C has a yeast fitness of 0.594.
A20U A36C gave a yeast fitness of 0.627.
For U28A U32G A65U, the yeast fitness was ≤ 0.5.
With C27U C30G A40G G51C U64C the yeast fitness was ≤ 0.5.
For C5U C11G C33A G67A, the yeast fitness was ≤ 0.5.
With A21G C34G C66U the yeast fitness was ≤ 0.5.
With U26A A36C C61U the yeast fitness was ≤ 0.5.
With C4A G9A U16A A40G C46U C62G A69U the yeast fitness was ≤ 0.5.
With U3A A15G U35C G52A G58C C66U the yeast fitness was ≤ 0.5.
For G10C C27G G38C G56A, the yeast fitness was 0.526.
In the case of U8C U53A U64C, the yeast fitness is reported as ≤ 0.5.
With U3A C29G A57G the yeast fitness was ≤ 0.5.
A37C G68A gave a yeast fitness of 0.729.
U13A G23C gave a yeast fitness of 0.57.
C22A A37G gave a yeast fitness of 0.823.
With G18C G50U U53A the yeast fitness was ≤ 0.5.
C27U G48A C49U A65G gave a yeast fitness of 0.714.
With U35C G38U C46U C55G the yeast fitness was ≤ 0.5.
Work on A15U C33G yielded a yeast fitness of 0.551.
With C22U C27G U28G U32G the yeast fitness was ≤ 0.5.
In the case of U3G A43G U47A C49A, the yeast fitness is reported as 0.535.
For A36C A70C, the yeast fitness was 0.605.
In the case of C5G A21G U28C U32C A65U G68A, the yeast fitness is reported as ≤ 0.5.
Variant C34G A40U has a yeast fitness of 0.596.
For G6A A15C C60A C62U, the yeast fitness was ≤ 0.5.
For G6A G41A G51C, the yeast fitness was ≤ 0.5.
In the case of C11U U28G C29A, the yeast fitness is reported as ≤ 0.5.
In the case of U3C C4U G10A C30U C49U, the yeast fitness is reported as 0.598.
For G6A C22G A37G U47A A70C, the yeast fitness was ≤ 0.5.
G25C C31U showed a yeast fitness of 0.87.
C5U C46G C49G gave a yeast fitness of 0.527.
With C30G U47C C66U the yeast fitness was 0.634.
C34G A42G G48C gave a yeast fitness of 0.531.
For U2C U19G G68A, the yeast fitness was 0.559.
For C30U C33A G63C U64C, the yeast fitness was ≤ 0.5.
For C27A C30U C33G A37C A57U, the yeast fitness was ≤ 0.5.
For C4A U13G A40G A45U U47A, the yeast fitness was ≤ 0.5.
C27G G41C C66U showed a yeast fitness of 0.747.
For U32A C46A A65G C66A G68C, the yeast fitness was ≤ 0.5.
Work on U16A G56A A69C yielded a yeast fitness of 0.753.
Variant G18A A65U A69U has a yeast fitness of 0.718.
In the case of C24G A45C C49A G52A, the yeast fitness is reported as ≤ 0.5.
For G12A C33A A40G A70U, the yeast fitness was ≤ 0.5.
U13C C30U C33U A69U A70G gave a yeast fitness of 0.568.
For C4U C22U C31A U32C A43U, the yeast fitness was ≤ 0.5.
In the case of U3C G12A C29G C34U A36C G56C, the yeast fitness is reported as ≤ 0.5.
With C4G A15G C29A C34U C66G the yeast fitness was ≤ 0.5.
Work on U32A A43C C49A yielded a yeast fitness of 0.542.
Work on U19C C27U C29G C34A A42C A65G yielded a yeast fitness of 0.541.
With C22U C31G U53A the yeast fitness was ≤ 0.5.
For C27G G48C A57U, the yeast fitness was ≤ 0.5.
With G41A A57C C62A the yeast fitness was ≤ 0.5.
For C11G G17A C62G, the yeast fitness was ≤ 0.5.
In the case of G23C A43U C61U G68A, the yeast fitness is reported as 0.52.
With A20G C31U the yeast fitness was 0.995.
For G10A U16A G17A U32A A42U G48C, the yeast fitness was ≤ 0.5.
With G23A C33U C34U A40U the yeast fitness was ≤ 0.5.
With C5A C55U the yeast fitness was 0.707.
With G9A G10A C34U C66U the yeast fitness was ≤ 0.5.
With A15U A42C U47A G63C A69C the yeast fitness was ≤ 0.5.
In the case of U8A U47G G56A, the yeast fitness is reported as ≤ 0.5.
With C24U U32C A36U A37G U54A the yeast fitness was ≤ 0.5.
In the case of A40U A69C, the yeast fitness is reported as 0.851.
C31U G44A C46U gave a yeast fitness of 0.629.
Variant C5G G39C A70G has a yeast fitness of 0.596.
In the case of U3A U8A C31G A40C C66U, the yeast fitness is reported as ≤ 0.5.
With C5G U7G U13A C30A A43C U53C the yeast fitness was 0.876.
With U2G C34U A40G C46A the yeast fitness was ≤ 0.5.
For C5U G56A U59G, the yeast fitness was 0.516.
For C27A A36U A37U A65G, the yeast fitness was ≤ 0.5.
A45C U47C showed a yeast fitness of 0.951.
With C22U C30U C49G the yeast fitness was 0.556.
For C27G A36G C66G, the yeast fitness was 0.548.
Work on G10A C27G G38A A42G yielded a yeast fitness of 0.661.
In the case of C4U C5A A36U G39C A65C, the yeast fitness is reported as ≤ 0.5.
In the case of C29U G48C G52A A69U, the yeast fitness is reported as ≤ 0.5.
With U19A C34G A40G the yeast fitness was ≤ 0.5.
Work on A15G G38A yielded a yeast fitness of 0.866.
U19G U32A gave a yeast fitness of 0.735.
For A14G A45U A69C, the yeast fitness was 0.748.
Variant C24U A43U C66U has a yeast fitness of 0.801.
In the case of C4U U8G A15U C62U, the yeast fitness is reported as ≤ 0.5.
With C33G A42C G67A the yeast fitness was ≤ 0.5.
With C4U U26G C29U A65U G68A the yeast fitness was ≤ 0.5.
With C11A C31A the yeast fitness was 0.524.
For A36U G39A A45G, the yeast fitness was ≤ 0.5.
Work on C33A C49U C66U yielded a yeast fitness of 0.524.
For C22A C31G C46A C49U, the yeast fitness was ≤ 0.5.
Work on C27G G48A yielded a yeast fitness of 0.565.
In the case of C33G G51A U53A G56A G67C, the yeast fitness is reported as ≤ 0.5.
Variant U8A G67C has a yeast fitness of 0.736.
Work on A20C C31U G68C yielded a yeast fitness of 0.609.
In the case of G18C C24G A36C G38C U47C G58C, the yeast fitness is reported as ≤ 0.5.
For C4A C11U U32A G38C U47A, the yeast fitness was ≤ 0.5.
For C4A C22U G68A, the yeast fitness was ≤ 0.5.
For C5G C11U A42G C49U A69C A70G, the yeast fitness was ≤ 0.5.
With A20C U35G C46U the yeast fitness was ≤ 0.5.
U47C C61U showed a yeast fitness of 0.888.
For C29A G63A, the yeast fitness was 0.623.
C30U C31A A40U C49A gave a yeast fitness of 0.682.
For A15U A70C, the yeast fitness was 0.867.
Variant C30A A37G has a yeast fitness of 0.86.
With G9A G10A G25A C31G G52A C61U the yeast fitness was ≤ 0.5.
With A37C C49G A65C the yeast fitness was ≤ 0.5.
For A20U C24U A42U C46A G56A G67A, the yeast fitness was ≤ 0.5.
In the case of A20G U26A C66A, the yeast fitness is reported as ≤ 0.5.
For C31G A42G C49G, the yeast fitness was ≤ 0.5.
In the case of G9A G50C C62G C66U, the yeast fitness is reported as 0.687.
With A14G G17A A37G the yeast fitness was 0.536.
In the case of A14C U35A G50A A69U, the yeast fitness is reported as ≤ 0.5.
In the case of C27U G44A C49U G52A A57C, the yeast fitness is reported as ≤ 0.5.
In the case of U2A C4G C5G G25A C30G C34A C49G, the yeast fitness is reported as ≤ 0.5.
For C55G A65C, the yeast fitness was 0.529.
With G17A C22U C66U the yeast fitness was 0.589.
With C11A C30U G56A A69C the yeast fitness was ≤ 0.5.
Variant G23C C31A C49A has a yeast fitness of 0.758.
G18C G67C showed a yeast fitness of 0.656.
In the case of A15C G25A A42U A65C G67U, the yeast fitness is reported as ≤ 0.5.
With G10A A15C C34A C49U C61G the yeast fitness was 0.603.
In the case of C24G G44C G58C G68U, the yeast fitness is reported as 0.516.
For C24U C34U G41A, the yeast fitness was 0.539.
With U2C C27A A69C the yeast fitness was ≤ 0.5.
With C30U A40C the yeast fitness was 0.792.
In the case of U35A C49G G58A C60A, the yeast fitness is reported as ≤ 0.5.
